Laboratory results published in ChEMBL document CHEMBL1156412, “Absolute stereostructures of three new sesquiterpenes from the fruit of Alpinia oxyphylla with inhibitory effects on nitric oxide production and degranulation in RBL-2H3 cells” (J Nat Prod, 2002).
pIC50: −log10 of the molar value.

Key:
Macrophage [1] = test: Inhibition of LPS-induced NO production in ddY mouse macrophages assessed as […] accumulation after 20 hrs by Griess reagent method; type: functional, cell-based
Method in brief: (§1)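 Adherent peritoneal macrophages from male ddY mice, 5 × 10^5 cells/well, in RPMI 1640 with 5% FCS. Cultured 20 h with 10 µg/mL LPS and compound (3-100 µM, 0.5% DMSO final). Nitrite in the medium measured with Griess reagent. Inhibition % = (A−B)/(A−C)×100 against LPS-only and unstimulated wells. N=4; IC50 determined graphically.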

Macrophage [2] = test: Inhibition of LPS-induced NO production in ddY mouse macrophages assessed as nitrite accumulation at 3 uM after 20 hrs by Griess reagent method relative to control
RBL-2H3 [3] = test: Inhibition of rat RBL2H3 cell degranulation assessed as inhibition of beta-hexosamidase release at 10 uM after 10 mins by microplate reader assay relative to control; type: functional; details: RBL-2H3, 10 min
Method in brief: (§2)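 RBL-2H3 cells, 2 × 10^5/well, sensitized overnight with 0.45 µg/mL anti-DNP IgE. Cells washed, then held in Siraganian buffer (pH 7.2, glucose, CaCl2, 0.1% BSA). Sample (0.1% DMSO final) added for 10 min, then DNP-BSA (10 µg/mL final) for 10 min at 37 °C. Supernatant β-hexosaminidase assayed on 1 mM p-nitrophenyl-N-acetyl-β-D-glucosaminide, pH 4.5, 1 h, 405 nm. Inhibition corrected for blank and spontaneous release; N=4.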

Macrophage [4] = test: Inhibition of LPS-induced NO production in ddY mouse macrophages assessed as […] accumulation at 30 uM after 20 hrs by Griess reagent method relative to control; type: functional; method in brief: as §1
RBL-2H3 [5] = test: Inhibition of rat RBL2H3 cell degranulation assessed as inhibition of beta-hexosamidase release at 100 uM after 10 mins by microplate reader assay relative to control; type: functional; details: RBL-2H3, 10 min; method in brief: as §2
Macrophage [6] = test: Inhibition of LPS-induced NO production in ddY mouse macrophages assessed as […] accumulation at 100 uM after 20 hrs by Griess reagent method relative to control; type: functional; method in brief: as §1
Macrophage [7] = test: Inhibition of LPS-induced NO production in ddY mouse macrophages assessed as […] accumulation at 10 uM after 20 hrs by Griess reagent method relative to control; type: functional; method in brief: as §1
RBL-2H3 [8] = test: Inhibition of rat RBL2H3 cell degranulation assessed as inhibition of beta-hexosamidase release at 30 uM after 10 mins by microplate reader assay relative to control; type: functional; details: RBL-2H3, 10 min; method in brief: as §2
[9] = Cytotoxicity against ddY mouse macrophages after 20 hrs by MTT assay; type: cell-based; details: macrophage
Method in brief: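 Peritoneal exudate macrophages from male ddY mice (adherent after 1 h preculture, >95% macrophages) in RPMI 1640 with 5% FCS. Exposed to 10 µg/mL LPS plus test compound, 0.5% DMSO final, for 20 h. MTT then added for 4 h. Formazan dissolved in 2-propanol/0.04 M HCl and read at 570 nm (reference 655 nm).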

RBL-2H3 [10] = test: Inhibition of rat RBL2H3 cell degranulation assessed as inhibition of beta-hexosamidase release after 10 mins by microplate reader assay; type: functional, cell-based; details: RBL-2H3, 10 min; method in brief: as §2

Row | SMILES | pIC50 (Macrophage [1]) | inhibition at 3 µM (Macrophage [2]) [%] | inhibition at 10 µM (RBL-2H3 [3]) [%] | inhibition at 30 µM (Macrophage [4]) [%] | inhibition at 100 µM (RBL-2H3 [5]) [%] | inhibition at 100 µM (Macrophage [6]) [%] | inhibition at 10 µM (Macrophage [7]) [%] | inhibition at 30 µM (RBL-2H3 [8]) [%] | Activity [9] | pIC50 (RBL-2H3 [10])
1 | C=C(C)[C@@H]1CC[C@@]2(C)CC[C@@H](O)C(=C)C2C1 (some centres not stated) [ISOCYPEROL] | 4.68 | 10.3 | -5.3 | 64.4 | -28.9 | 96.8 | 23.9 | -11.9 |  | 
2 | C=C(C)[C@@H]1CC[C@@]2(C)CCC[C@@](C)(O)[C@@H]2C1 | 4.41 | 2.5 | 2.9 | 42.2 | 11.9 | 73.3 | 19.2 | 4.4 |  | 
3 | C=C(C)[C@@H]1CCC2=CC(=O)C[C@@H](C)[C@]2(C)C1 [NOOTKATONE] | 4.47 | -6.2 | 2 | 44.8 | 25.8 | 86.9 | 10.7 | 8.2 |  | 
4 | C=C(C)[C@H]1C=C2[C@](C)(CCC[C@@]2(C)O)CC1 [OXYPHYLLOL A] | 4.38 | 12.5 | -8.3 | 40.4 | -24 | 74.2 | 19.3 | -15.1 |  | 
5 | C[C@@]12CCC(=O)C=C1[C@](C)(O)[C@H](O)CC2 [OXYPHYLLENONE B] | < 4.00 | -8.1 | -0.8 | 19.2 | -1.8 | 41.2 | 0.4 | -1.3 |  | 
6 | C=C(C)[C@@H]1CC[C@@]2(O)[C@@H](O)CC[C@@H](C)[C@]2(C)C1 [OXYPHYLLOL C] |  |  | -1.1 |  | 8.2 |  |  | 2.4 |  | 
7 | C=C1CC[C@H]2C(C)(C)CCC[C@]2(C)[C@H]1C/C=C(/C=O)CC=O | 4.66 | -4.7 | -0.9 | 68.1 | 42 | 95.6 | 9.3 | 13.1 | Toxic | 
8 | O=c1cc(-c2ccc(O)c(O)c2)oc2cc(O)cc(O)c12 [LUTEOLIN] |  |  |  |  |  |  |  |  |  | 4.09
9 | CC(C)[C@@H]1CCC(=O)C2=C1[C@H](O)[C@](C)(O)CC2 [OXYPHYLLENODIOL A] | 4.55 | 11.8 | 1.1 | 52.5 | 1.7 | 102 | 16.9 | 0.4 |  | 
10 | CC(C)[C@H]1CCC(=O)C2=C1[C@H](O)[C@](C)(O)CC2 [OXYPHYLLENODIOL B] | < 4.00 | -4.2 | -4.3 | 19.6 | -3.1 | 40.1 | -0.4 | -3.3 |  | 
11 | COc1cc(/C=C/C(=O)CC(=O)/C=C/c2ccc(O)c(OC)c2)ccc1O [CURCUMIN] |  |  |  |  | 62.6 |  |  | 14.2 |  | 5.52
12 | C[C@@]12CCC(=O)C=C1[C@@](C)(O)[C@H](O)CC2 [OXYPHYLLENONE A] | 4.46 | 1.6 | -3.3 | 43 | -4.7 | 85.7 | -2.9 | -4.5 |  | 
13 | CNC(=N)NCCC[C@H](N)C(=O)O [TILARGININE] | 4.55 | 2 |  | 52.3 |  | 79.2 | 17.7 |  |  | 
14 | COc1cc(O)c2c(=O)cc(-c3ccccc3)oc2c1 [TECHTOCHRYSIN] | 4.64 | -0.1 | 11.9 | 60.6 | 75.1 | 87.6 | 19.2 | 40.8 | Toxic | 4.31
15 | COc1cc(O)c2c(=O)c(O)c(-c3ccccc3)oc2c1 [IZALPININ] | < 4.52 | 6.3 | 1.6 | 13.4 | 27.5 | 41.5 | 14.6 | 8.7 | Toxic | 
16 | C=C(C)[C@@H]1CC=C2[C@@H](O)CC[C@@H](C)[C@]2(C)C1 | 4.32 | 5.8 | -5 | 31 | -8 | 65.3 | 1.8 | -9.2 |  | 
